In ChEMBL document CHEMBL1158468, “Synthesis, structure-activity relationships, and in vivo evaluation of N3-phenylpyrazinones as novel corticotropin-releasing factor-1 (CRF1) receptor antagonists” (J Med Chem, 2009):
pIC50: −log10 of the molar value. The source made the active and inactive calls. The rule behind the calls is not given here.

Tests used:
[1] = target: T1, Corticotropin-releasing factor receptor 1 (Rattus norvegicus, UniProt P35353); assay: Displacement of [125I]Tyr-ovine-CRF from CRF1 receptor in rat frontal cortex homogenate by gamma counting; format: tissue-based
T1 sequence (P35353 whole entry): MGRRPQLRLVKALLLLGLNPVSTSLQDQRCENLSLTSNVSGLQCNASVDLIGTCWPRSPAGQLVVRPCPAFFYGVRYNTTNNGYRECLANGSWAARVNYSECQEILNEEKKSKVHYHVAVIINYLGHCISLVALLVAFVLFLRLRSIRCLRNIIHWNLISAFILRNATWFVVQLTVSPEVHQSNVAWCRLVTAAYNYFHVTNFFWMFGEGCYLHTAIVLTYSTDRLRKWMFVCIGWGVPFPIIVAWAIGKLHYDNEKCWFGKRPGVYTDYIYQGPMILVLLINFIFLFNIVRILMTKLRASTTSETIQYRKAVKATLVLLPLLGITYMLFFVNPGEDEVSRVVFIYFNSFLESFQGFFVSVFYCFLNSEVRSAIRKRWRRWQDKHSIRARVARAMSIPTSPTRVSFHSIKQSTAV
Method in brief: (§1)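 Washed homogenates of frozen rat frontal cortex (CRF1, 25 μg/well) or porcine choroid plexus (CRF2, 10 μg/well) in 50 mM Hepes pH 7.0, 10 mM MgCl2, 2 mM EGTA, protease inhibitors, 0.005% Triton X-100. Ligand 150 pM 125I-ovine-CRF (CRF1) or 100 pM 125I-sauvagine (CRF2). Incubation 2 h at 21 °C, then filtration and gamma counting. Nonspecific binding: 1 μM CRF1 reference antagonist or 1 μM α-helical CRF(9-41). IC50 from 5- or 10-point curves by nonlinear regression.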

[2] = tested on: Rattus norvegicus; assay: Ex vivo displacement of [125I-Tyro]-sauvagine from CRF1 receptor in Sprague-Dawley rat parietal cortex at 1 mg/kg, po by autoradiography; format: functional
Method in brief: (§2)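 Brains from orally dosed rats taken after the defensive withdrawal test. 20 μm cryostat sections preincubated 1 min, then incubated 20 min at 22–24 °C with 0.15–0.20 nM [125I-Tyro]sauvagine in 50 mM HEPES pH 7.2 buffer. Nonspecific binding from vehicle sections with 1 μM reference CRF1 antagonist. Parietal cortex occupancy read by autoradiography and computed relative to vehicle specific binding.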

[3] = tested on: Rattus norvegicus; assay: Free plasma concentration in Sprague-Dawley rat at 1 mg/kg, po; format: ADME, organism-based; parameters: dose 1 mg/kg, route oral; conditions: in vivo
[4] = tested on: Rattus norvegicus; assay: Plasma concentration in Sprague-Dawley rat at 10 mg/kg, po; format: ADME, organism-based; parameters: dose 10 mg/kg, route oral; conditions: in vivo
[5] = tested on: Rattus norvegicus; assay: Free plasma concentration in Sprague-Dawley rat at 10 mg/kg, po; format: ADME, organism-based; parameters: dose 10 mg/kg, route oral; conditions: in vivo
[6] = Octanol-water partition coefficient, log D at pH 7.4; format: physicochemical
[7] = tested on: Rattus norvegicus; assay: Ex vivo displacement of [125I-Tyro]-sauvagine from CRF1 receptor in Sprague-Dawley rat parietal cortex at 10 mg/kg, po by autoradiography; format: functional; method in brief: as §2
[8] = AUC in cynomolgus monkey at 10 mg/kg, po; format: ADME, organism-based, Macaca fascicularis; parameters: dose 10 mg/kg, route oral; conditions: plasma
Method in brief: (§3)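 Cynomolgus monkeys, n = 3 per route. Iv dose 2 mg/kg in PEG:ethanol 90:10 (v/v), 1 mL/kg, sampled from jugular vein. Oral dose 10 mg/kg as suspension in 1% Tween in 0.5% methylcellulose, 3 mL/kg, sampled from femoral vein. Sampling to 24 h; plasma measured by LC/MS/MS.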

[9] = Half life in Sprague-Dawley rat at 2 mg/kg, iv; format: ADME, organism-based; parameters: dose 2 mg/kg, route intravenous; conditions: in vivo
Method in brief: (§4)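 Male Sprague-Dawley rats; iv 2 mg/kg in PEG:ethanol 90:10 (v/v) at 1 mL/kg, or oral 10 mg/kg as 1% Tween 80 in 0.5% methylcellulose suspension at 3 mL/kg; n = 3 per route. Jugular catheter blood taken to 24 h postdose. Plasma was protein-precipitated with acetonitrile and assayed by LC/MS/MS.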

[10] = Clearance in cynomolgus monkey at 2 mg/kg, iv; format: ADME, organism-based, Macaca fascicularis; parameters: dose 2 mg/kg, route intravenous; conditions: in vivo; method in brief: as §3
[11] = Oral bioavailability in cynomolgus monkey at 10 mg/kg; format: ADME, organism-based, Macaca fascicularis; conditions: in vivo; method in brief: as §3
[12] = tested on: Rattus norvegicus; assay: Hepatic blood flow in Sprague-Dawley rat at 2 mg/kg, iv; format: ADME, organism-based, Liver; parameters: dose 2 mg/kg, route intravenous; conditions: in vivo
[13] = Volume of distribution at steady state in Sprague-Dawley rat at 2 mg/kg, iv; format: ADME, organism-based; parameters: dose 2 mg/kg, route intravenous; conditions: in vivo, read-out: Vdss; method in brief: as §4
[14] = tested on: Rattus norvegicus; assay: Plasma concentration in Sprague-Dawley rat at 1 mg/kg, po; format: ADME, organism-based; parameters: dose 1 mg/kg, route oral; conditions: in vivo
[15] = AUC in Sprague-Dawley rat at 10 mg/kg, po; format: ADME, organism-based; parameters: dose 10 mg/kg, route oral; conditions: plasma; method in brief: as §4
[16] = tested on: Rattus norvegicus; assay: Plasma concentration in Sprague-Dawley rat at 3 mg/kg, po; format: ADME, organism-based; parameters: dose 3 mg/kg, route oral; conditions: in vivo
[17] = tested on: Rattus norvegicus; assay: Anxiolytic activity in Sprague-Dawley rat assessed as decrease in latency to exit dark chamber at 3 mg/kg, po after 1 hr by defensive withdrawal test; format: functional; parameters: scale not given: the % may be the effect or the level left
Method in brief: (§5)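 Male Sprague-Dawley rats (180–300 g), dosed po 1 h before testing in 0.25% methylcellulose suspension (bead-milled), 2 mL/kg. Blind observer recorded the latency to leave a dark chamber placed in an illuminated open field (all four paws out) over 15 min. ANOVA with Fisher's LSD, p < 0.05.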

[18] = target: T2, Corticotropin-releasing factor receptor 1 (Homo sapiens, UniProt P34998); assay: Antagonist activity at CRF1 receptor in human Y79 cells assessed as inhibition of CRF-stimulated cAMP production by HTRF method
T2 sequence (P34998 whole entry): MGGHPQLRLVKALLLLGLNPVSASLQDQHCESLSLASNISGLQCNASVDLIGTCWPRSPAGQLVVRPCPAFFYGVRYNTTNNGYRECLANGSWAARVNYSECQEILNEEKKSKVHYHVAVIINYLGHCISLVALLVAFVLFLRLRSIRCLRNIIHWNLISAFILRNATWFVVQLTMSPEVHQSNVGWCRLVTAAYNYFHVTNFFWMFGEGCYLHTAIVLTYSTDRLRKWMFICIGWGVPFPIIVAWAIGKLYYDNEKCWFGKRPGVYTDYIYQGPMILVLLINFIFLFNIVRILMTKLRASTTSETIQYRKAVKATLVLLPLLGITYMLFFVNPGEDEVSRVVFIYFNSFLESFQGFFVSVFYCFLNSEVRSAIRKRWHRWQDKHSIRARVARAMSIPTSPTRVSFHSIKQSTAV

[19] = Oral bioavailability in Sprague-Dawley rat at 10 mg/kg; format: ADME, organism-based; conditions: in vivo; method in brief: as §4
[20] = tested on: Rattus norvegicus; assay: Anxiolytic activity in po dosed Sprague-Dawley rat assessed as minimal effective dose by defensive withdrawal test; format: functional; conditions: read-out: MED; method in brief: as §5
[21] = tested on: Rattus norvegicus; assay: Anxiolytic activity in Sprague-Dawley rat assessed as decrease in latency to exit dark chamber at 1 mg/kg, po after 1 hr by defensive withdrawal test; format: functional; parameters: scale not given: the % may be the effect or the level left; method in brief: as §5
[22] = (§6) Displacement of [125I]sauvagine from CRF2 receptor in pig choroid plexus homogenate by gamma counting; format: tissue-based, Sus scrofa; method in brief: as §1
[23] = organism: Sus scrofa; assay: as §6; format: tissue-based; method in brief: as §1
[24] = Cmax in Sprague-Dawley rat at 10 mg/kg, po; format: ADME, organism-based; parameters: dose 10 mg/kg, route oral; conditions: in vivo; method in brief: as §4
[25] = tested on: Rattus norvegicus; assay: Ex vivo displacement of [125I-Tyro]-sauvagine from CRF1 receptor in Sprague-Dawley rat parietal cortex at 3 mg/kg, po by autoradiography; format: functional; method in brief: as §2
[26] = Half life in cynomolgus monkey at 2 mg/kg, iv; format: ADME, organism-based, Macaca fascicularis; parameters: dose 2 mg/kg, route intravenous; conditions: in vivo; method in brief: as §3
[27] = tested on: Rattus norvegicus; assay: Free plasma concentration in Sprague-Dawley rat at 3 mg/kg, po; format: ADME, organism-based; parameters: dose 3 mg/kg, route oral; conditions: in vivo
[28] = Clearance in Sprague-Dawley rat at 2 mg/kg, iv; format: ADME, organism-based; parameters: dose 2 mg/kg, route intravenous; conditions: in vivo; method in brief: as §4
[29] = Cmax in cynomolgus monkey at 10 mg/kg, po; format: ADME, organism-based, Macaca fascicularis; parameters: dose 10 mg/kg, route oral; conditions: in vivo; method in brief: as §3
[30] = Unbound fraction in rat plasma after 3 hrs by equilibrium dialysis method; format: ADME, cell-free
Method in brief: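 Rat plasma spiked with compound, then equilibrium-dialysed against isotonic phosphate buffer for 3 h at 37 °C. Compound in the plasma and buffer samples was quantified by LC/MS/MS after acetonitrile protein precipitation with internal standard. Unbound fraction was taken as the buffer-to-plasma concentration ratio.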

[31] = Volume of distribution at steady state in cynomolgus monkey at 2 mg/kg, iv; format: ADME, organism-based, Macaca fascicularis; parameters: dose 2 mg/kg, route intravenous; conditions: in vivo, read-out: Vdss; method in brief: as §3
[32] = tested on: Rattus norvegicus; assay: Anxiolytic activity in Sprague-Dawley rat assessed as decrease in latency to exit dark chamber at 10 mg/kg, po after 1 hr by defensive withdrawal test; format: functional; parameters: scale not given: the % may be the effect or the level left; method in brief: as §5

C#Cc1cn([C@H](C)C2CC2)c(=O)c(Nc2ccc(OC)nc2C(F)(F)F)n1
pIC50 [1]: 8.25

COc1cc(C)c(Nc2nc(Cl)cn([C@H](C)C3CC3)c2=O)cc1C
pIC50 [1]: 9.38

COc1ccc(Nc2nc(Cl)cn([C@H](C)C3CC3)c2=O)c(C(F)(F)F)n1
pIC50 [1]: 8.74

COC[C@@H](C1CC1)n1cc(Cl)nc(Nc2cc(C)c(OC)cc2C)c1=O
Activity [2]: 37%
Cp(f) [3]: 0.1 nM
concentration [4]: 76 nM
Cp(f) [5]: 1.6 nM
logD [6]: 4.35
Activity [7]: 94%
AUC [8]: 0.41 µM·h
half-life [9]: 18 h
pIC50 [1]: 9.59
clearance [10]: 21 mL/min/kg
bioavailability [11]: 2%
QH [12]: 55 mL/min/kg
Vd [13]: 97 L/kg
concentration [14]: 4.9 nM
AUC [15]: 0.36 µM·h
concentration [16]: 14 nM
Activity [17]: 60%
pIC50 [18]: 8.72
bioavailability [19]: 14%
minimal effective dose [20]: 3 mg/kg
Activity [21]: <5%
pIC50 [22]: < 5.00
Activity [23]: inactive
Cmax [24]: 52 nM
Activity [25]: 72%
half-life [26]: 9.3 h
Cp(f) [27]: 0.29 nM
clearance [28]: 170 mL/min/kg
Cmax [29]: 32 nM
fraction unbound at 3 h [30]: 0.021
Vd [31]: 7.7 L/kg
Activity [32]: 65%

CC[C@H](COC)n1cc(Cl)nc(Nc2cc(C)c(OC)cc2C)c1=O
pIC50 [1]: 9.23

COC[C@H](C)n1cc(Cl)nc(Nc2cc(C)c(OC)cc2C)c1=O
pIC50 [1]: 8.24

CC[C@H](C1CC1)n1cc(Cl)nc(N(CC)c2cc(C)c(C)cc2C)c1=O
pIC50 [1]: 8.82

COc1cc(Br)c2c(c1)OCCN2c1nc(Cl)cn([C@H](C)C2CC2)c1=O
pIC50 [1]: 7.72

COc1cc(C)c(Nc2nc(Cl)cn([C@@H](CO)C3CC3)c2=O)cc1C
pIC50 [1]: 8.00

COC[C@@H](C1CC1)n1cc(Cl)nc(Nc2cc(C)c(O)cc2C)c1=O
pIC50 [1]: 6.55

CC[C@H](COC)n1cc(Cl)nc(Nc2c(C)cc(C)cc2C)c1=O
pIC50 [1]: 8.85

CC[C@H](C1CC1)n1cc(Cl)nc(Nc2ccc(C)cc2C)c1=O
pIC50 [1]: 8.18

CC[C@H](C1CC1)n1cc(Cl)nc(Nc2c(C)cccc2Cl)c1=O
pIC50 [1]: 8.03
